Most compounds without a hit are left out; they make up all but 1.8% or so of the library.
HDAC3 inh – human HDAC3 inhibition. recombinant HDAC3, fluorogenic peptide/trypsin coupled, fluorescence. O15379. 320,000 compounds, 0.15% hits. inhibition, % at 8.3 µM; in the data active = inhibition above about 26%, passing the limit was not always enough; inconclusive = no clear call, values can overlap the other calls
AI-2 QS mod – modulates the Vibrio harveyi AI-2 quorum sensing system; activity change, % at 7.5 µM; 300,000 compounds, 0.4% hits; Vibrio harveyi JMH597 AI-2 luminescence/OD600 ratio, 9 h; hits give low values; strain lacks LuxN and CqsS sensors; 0 = neutral-control median; AID 2094; in the data active = activity change below about -75%, passing the limit was not always enough; inconclusive = no clear call, values can overlap the other calls;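 also: luminescence divided by OD600 gain over 9 h not by final OD600 alone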
Bfl-1 A1 inh – inhibitors of the anti-apoptotic protein A1, read as caspase activation; 330,000 compounds, 0.066% hits; caspase activation, % (no concentration beside the values); MEF A1-2A-BIM cells, Caspase-Glo 3/7 luminescence, 3 h; percent of clofoctol response, vehicle zero;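 active = over half of replicate activation scores above 10%, or exactly half above 10 with the replicate mean above 10; inconclusive = replicate mean below 10 yet half the replicates above 10; inactive = over half of replicates below 10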
LANA-H2A inh – blocks KSHV LANA binding to histone H2A/H2B; inhibition, % (concentration not given with the values); cell-free LANA-H2A/H2B peptide, fluorescence polarization; 320,000 compounds, 0.6% hits; Q9QR71; in the data active = inhibition mostly above about 10%, no sharp cut-off; inactive = mostly below about 6.7%
Target sequence (Q9QR71 whole entry, looked up): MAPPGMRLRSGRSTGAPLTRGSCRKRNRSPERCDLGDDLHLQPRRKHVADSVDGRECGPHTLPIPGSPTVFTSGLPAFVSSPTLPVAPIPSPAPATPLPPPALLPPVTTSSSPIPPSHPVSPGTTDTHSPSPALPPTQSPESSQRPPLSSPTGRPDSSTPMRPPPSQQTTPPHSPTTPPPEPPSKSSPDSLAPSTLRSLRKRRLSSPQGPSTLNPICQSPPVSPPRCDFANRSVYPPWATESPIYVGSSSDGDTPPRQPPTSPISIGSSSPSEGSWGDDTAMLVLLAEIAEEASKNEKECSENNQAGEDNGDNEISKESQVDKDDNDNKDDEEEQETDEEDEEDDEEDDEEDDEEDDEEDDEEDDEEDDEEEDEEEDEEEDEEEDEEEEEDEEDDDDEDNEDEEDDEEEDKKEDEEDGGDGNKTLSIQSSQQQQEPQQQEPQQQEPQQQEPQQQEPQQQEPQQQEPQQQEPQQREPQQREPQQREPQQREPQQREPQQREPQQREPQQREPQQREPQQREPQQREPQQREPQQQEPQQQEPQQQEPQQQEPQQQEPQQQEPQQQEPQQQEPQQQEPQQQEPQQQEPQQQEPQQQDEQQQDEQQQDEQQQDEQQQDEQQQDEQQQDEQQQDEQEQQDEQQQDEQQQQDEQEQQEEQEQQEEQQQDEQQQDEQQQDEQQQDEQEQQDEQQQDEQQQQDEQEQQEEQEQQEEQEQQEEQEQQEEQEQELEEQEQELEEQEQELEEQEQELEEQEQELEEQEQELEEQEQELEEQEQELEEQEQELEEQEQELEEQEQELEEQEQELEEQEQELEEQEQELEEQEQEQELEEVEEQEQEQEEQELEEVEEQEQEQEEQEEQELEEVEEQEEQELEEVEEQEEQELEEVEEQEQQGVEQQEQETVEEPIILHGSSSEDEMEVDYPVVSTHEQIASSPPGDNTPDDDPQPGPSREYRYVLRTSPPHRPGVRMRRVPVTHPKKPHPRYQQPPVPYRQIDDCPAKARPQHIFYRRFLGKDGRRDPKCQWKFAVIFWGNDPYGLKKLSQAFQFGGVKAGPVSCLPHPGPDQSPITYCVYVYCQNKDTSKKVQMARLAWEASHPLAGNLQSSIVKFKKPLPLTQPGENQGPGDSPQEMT
HKDC1 inhibitor – inhibitors of human hexokinase HKDC1; Q2TB90; recombinant HKDC1, G6PDH/diaphorase resazurin coupled fluorescence; inhibition, % at 20 µM; 340,000 compounds, 0.16% hits; AID 493160;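 active = inhibition above about 35% when tested at 20 µM, limit read from the data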
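Assay system: recombinant HKDC1 hexokinase; detection: coupled resazurin fluorescence, excitation 525 nm, emission 613 nm; benchmarks: DMSO-plus-enzyme-mix negative control, buffer-substituted positive control; compound dosing: single 20 µM dose; schedule: 90 min at room temperature in dark; also added: glucose plus 1 mM ATP as hexokinase substrates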
ATG4B inhibitor – inhibitors of human ATG4B cysteine protease | Q9Y4P1 | ATG4B cleavage of LC3-PLA2, NBD-HPC fluorescence, 1 h | inhibition, % at 8.33 µM | 340,000 compounds, 0.51% hits | AID 504462; in the data active = inhibition above about 40%
HKDC1 act conf2 – confirmation of human HKDC1 activators | shares compounds with HKDC1 inhibitor | recombinant HKDC1, G6PDH/diaphorase resazurin fluorescence; hits give low values | inhibition, % at 20 µM | 740 compounds, 14% hits;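 active = inhibition at or below a set negative limit, negative inhibition meaning the enzyme was activated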
Hits are given with their value; n = inactive; u = inconclusive; x = not tested or not shown; + = active, no number.

SMILES	HDAC3 inh	AI-2 QS mod	Bfl-1 A1 inh	LANA-H2A inh	HKDC1 inhibitor	ATG4B inhibitor	HKDC1 act conf2
C[C@H](NC(=O)c1ccco1)C(=O)Nc1cccc([N+](=O)[O-])c1	n	n	n	n	n	n	x
Cc1ccc(C(=O)CSc2n[nH]c(-c3ccco3)n2)cc1C	n	n	n	n	n	n	n
CC(C)(C=O)C1=CC(=O)c2ccccc2C1=O	n	x	n	+	51	n	n
CCc1ccc(S(=O)(=O)/N=C2\C=C(Nc3ccc(C(=O)O)cc3)C(=O)c3ccccc32)cc1	n	n	n	n	54	n	n
Cc1cc(C)n2c(=O)c3ccc(Cl)cc3nc2c1C#N	n	n	n	n	n	n	x
CCC(=O)c1ccc(OCC(=O)OC(C)C(=O)Nc2c(C)n(C)n(-c3ccccc3)c2=O)cc1 (stereo not given)	x	x	x	x	n	n	x
O=C(CSc1nnc(-c2ccc3c(c2)OCO3)o1)Nc1c(F)cccc1F	n	x	n	n	n	n	x
O=C(Nc1ccc(Cl)c(Cl)c1)Nc1nnc(-c2ccncc2)s1	n	x	n	n	41	n	n
CCc1ccc(S(=O)(=O)Nc2cc(SCC(=O)O)c(O)c3ccccc23)cc1	n	n	n	n	54	n	n
O=C(O)CSc1cc(NS(=O)(=O)c2cccc([N+](=O)[O-])c2)c2ccccc2c1O	x	n	x	x	59	n	n
O=C(CN(C(=O)CCC(=O)Nc1ccccn1)c1ccc2c(c1)OCO2)NCc1ccc(F)cc1	n	n	n	n	n	n	n
Cc1noc(C)c1CSCC(=O)Nc1nc2ccccc2s1	n	n	n	n	n	n	x
COc1ccc(C(=O)c2coc3c2C(=O)C(=O)c2ccccc2-3)cc1	n	-92	n	n	61	n	n
Cc1cc([N+](=O)[O-])nn1CC(=O)N/N=C/c1ccc(O)cc1O	n	n	n	n	n	n	n
CSCCC(NC(=O)c1ccccc1Cl)C(=O)N1CCCCCCC1 (stereo not given)	n	x	n	n	n	n	x
CCc1nc2sc3c(=O)[nH]cnc3c2c2c1CSC(C)(C)C2	n	n	n	n	37	n	n
O=[N+]([O-])c1ccc(Sc2nc3ccccc3o2)c([N+](=O)[O-])c1	n	n	n	n	35	n	n
CC(C)(C)C(=O)C(C(c1ccccc1)N1CCOCC1)N1CCOCC1 (stereo not given)	x	x	x	x	n	n	x
c1ccc(-c2nnc(OCC3CCCO3)c3ccccc23)cc1 (stereo not given)	n	n	n	n	n	n	x
COc1ccc(Br)cc1CNCC1CCCO1 (stereo not given)	n	n	n	n	n	n	x
O=C(NNC(=O)c1ccccc1F)c1cccc(S(=O)(=O)N2CCc3ccccc32)c1	n	x	n	n	n	n	x
CC1=C(SCc2ccccc2)C(=O)c2ccccc2C1=O	x	x	x	x	44	n	n
COc1ccc(-c2nnc(SC)nc2-c2ccc(OC)c([N+](=O)[O-])c2)cc1[N+](=O)[O-]	n	n	n	n	n	n	n
Oc1ccc(O)c(Cc2nc3ccccc3[nH]2)c1	n	n	n	n	54	n	n
CC(C(=O)O)N1C(=O)/C(=C/C=C/c2ccco2)SC1=S (stereo not given)	n	n	n	n	56	72	n
SMILES	HDAC3 inh	AI-2 QS mod	Bfl-1 A1 inh	LANA-H2A inh	HKDC1 inhibitor	ATG4B inhibitor	HKDC1 act conf2
O=C1N[C@@H](c2ccccc2)COC(=O)[C@@H](Cc2ccc(F)cc2)C/C=C\C[C@H]1CC(=O)N(CCO)Cc1ccccc1	n	x	n	n	n	n	x
CCNc1nc(NCC)nc(N/N=C/c2ccc(O)c(O)c2)n1	n	n	n	n	n	n	x
COc1ccc(O)c(/C=N/NS(=O)(=O)c2ccc(C)cc2)c1	n	n	n	n	n	n	x
NC(=O)C1CCN(C2=C(Cl)C(=O)c3ccccc3C2=O)CC1	n	n	n	n	47	n	n
CCOC(=O)C1Oc2ccccc2C(c2ccoc2)=C1C(=O)OC (stereo not given)	x	x	x	x	n	n	x
Cc1cccc(-c2nnc(-c3ccc4ccccc4c3)o2)c1	x	x	x	x	n	n	x
COC(=O)c1cc(O)c(O)c(O)c1	n	n	n	n	n	n	x
O=C1Nc2ccccc2C1=Nc1ccc2[nH]c3ccccc3c2c1	x	x	x	x	n	n	x
O=C1CCCN2N=C(SCC(=O)Nc3ccc(Cl)cc3)SC2=N1	n	n	n	n	n	n	x
CCCCC[C@H](O)/C=C/[C@@H]1[C@@H](C/C=C\CCCC(=O)OC)[C@@H](O)C[C@H]1O	n	n	n	n	77	n	n
O=C(Cn1nnc(-c2ccccc2)n1)NNC(=O)c1ccccc1	n	n	n	n	n	n	x
CN(C)C(=O)/C(C#N)=C\c1cc(Br)c(Sc2ccc(Cl)cc2)o1	n	x	n	n	35	n	n
CC(C)c1ccc(/C=N/NC(=O)c2ccc(-n3cnnn3)cc2)cc1	x	x	x	x	n	n	x
Oc1ccc(/C=N/Nc2ccnc3cc(Cl)ccc23)c(O)c1O	n	x	n	n	37	n	n
Cc1ccccc1/C=C/C(=O)c1ccc([N+](=O)[O-])o1	n	u	11	n	46	n	n
Cc1cccc(C)c1Nc1nnc(SCc2cn3cccc(C)c3n2)s1	n	n	n	n	n	n	n
COc1cc(C(=O)NNC(=O)Cc2cccs2)cc(OC)c1OC	n	x	n	n	n	n	x
O=C1C=C(Nc2ccccc2C(=O)O)c2ccccc2C1=O	n	n	n	n	46	n	n
C=CCn1c(COc2ccccc2F)nnc1SCC(=O)NC(=O)NCc1ccco1	u	n	n	n	n	n	x
COC(=O)c1ccccc1NC1=C/C(=N\S(=O)(=O)c2ccc(C(=O)O)cc2)c2ccccc2C1=O	n	n	n	n	82	n	n
NS(=O)(=O)c1ccc(-c2ccc(/C=N/Nc3ccc(C(=O)O)cc3)o2)cc1	n	n	n	n	n	n	x

Source: PubChem
